Source: ChEMBL document CHEMBL3351558, “Picomolar Inhibitors of HIV-1 Reverse Transcriptase: Design and Crystallography of Naphthyl Phenyl Ethers” (ACS Med Chem Lett, 2014)
Converted amounts (≈) assume the structure as drawn.

Columns and labels:
[1] = test system: Human immunodeficiency virus 1; experiment: Antiviral activity against wild type HIV1 3B infected in human MT2 cells assessed as protection from virus-induced cytopathicity by MTT assay; assay type: functional, organism-based; conditions: Human immunodeficiency virus 1, 3B
[2] = test system: Human immunodeficiency virus 1; experiment: Antiviral activity against wild type HIV1 harboring reverse transcriptase Y181C mutant infected in human MT2 cells assessed as protection from virus-induced cytopathicity by MTT assay; assay type: functional, organism-based
[3] = Cytotoxicity against human MT2 cells assessed as reduction in cell viability by MTT assay; assay type: cell-based
[4] = test system: Human immunodeficiency virus 1; experiment: Antiviral activity against wild type HIV1 harboring reverse transcriptase K103N/Y181C mutant infected in human MT2 cells assessed as protection from virus-induced cytopathicity by MTT assay; assay type: functional, organism-based
[5] = Aqueous solubility of the compound at pH 6.5 after 48 hrs by shake-flask method; assay type: physicochemical
In short: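 Shake-flask method: excess solid stirred in Britton–Robinson buffer, pH 6.5, for 48 h at 25 °C. The supernatant was passed through a 0.2 μm filter and quantified by UV–vis spectrophotometry. Piroxicam served as the control.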

[6] = Human immunodeficiency virus 1, MT2, read-out: EC50

SMILES | EC50 [1] | EC50 [2, 6] | CC50 [3] | EC50 [4, 6] | solubility thermodynamic at 48 h [5] | EC50 ([2]; mt2) | EC50 ([4]; mt2)
N#Cc1ccc2c(Oc3ccc(Cl)cc3OCCn3ccc(=O)[nH]c3=O)cc(Cl)cc2c1 | 11 nM | 49 nM | 20000 nM | 250 nM |  |  | 
N#Cc1cc2c(Oc3ccc(F)cc3OCCn3ccc(=O)[nH]c3=O)cc(F)cn2c1 | 0.4 nM | 250 nM | 50000 nM | 10 nM | 43.8 µg/mL (≈ 103 µM) |  | 
Cc1ccnc2c1NC(=O)c1cccnc1N2C1CC1 [NEVIRAPINE] |  |  | > 100000 nM |  |  | Not Active | Not Active
CN1C(C(=O)Nc2ccccn2)=C(O)c2ccccc2S1(=O)=O [PIROXICAM] |  |  |  |  | 5 µg/mL (≈ 15.1 µM) |  | 
N#Cc1cc2c(Oc3ccccc3OCCn3ccc(=O)[nH]c3=O)cc(F)cn2c1 | 0.7 nM | 170 nM | 40000 nM | 68 nM |  |  | 
N#C/C=C/c1cc(Cl)cc(Oc2ccccc2OCCn2ccc(=O)[nH]c2=O)c1 | 0.31 nM | 46 nM | 18000 nM | 24 nM | 510 µg/mL (≈ 1240 µM) |  | 
N#Cc1ccc2c(Oc3ccccc3OCCn3ccc(=O)[nH]c3=O)cc(F)cc2c1 | 1.1 nM | 8 nM | > 100000 nM | 6 nM |  |  | 
Cc1ccc2c(Oc3ccccc3OCCn3ccc(=O)[nH]c3=O)cccc2c1 | 250 nM | 12000 nM | 40000 nM | 15000 nM |  |  | 
N#Cc1cc2c(Oc3ccccc3OCCn3ccc(=O)[nH]c3=O)cc(Cl)cc2[nH]1 | 340 nM | 27000 nM | 81000 nM | 2700 nM |  |  | 
O=c1ccn(CCOc2ccccc2Oc2cc(Cl)cc3cc(Cl)ccc23)c(=O)[nH]1 | 38 nM | 430 nM | 45000 nM | 520 nM |  |  | 
N#Cc1cc2c(Oc3ccccc3OCCn3ccc(=O)[nH]c3=O)cc(Cl)cc2o1 | 19 nM | 1900 nM | > 100000 nM | 260 nM |  |  | 
N#Cc1ccc2c(Oc3ccc(Cl)cc3OCCn3ccc(=O)[nH]c3=O)cccc2c1 | 1.5 nM | 48 nM | > 100000 nM | 150 nM |  |  | 
N#Cc1cc2c(Oc3ccccc3OCCn3ccc(=O)[nH]c3=O)cc(Cl)cn2c1 | 3.7 nM | 220 nM | 39000 nM | 22 nM |  |  | 
N#Cc1cc2c(Oc3ccccc3OCCn3ccc(=O)[nH]c3=O)cccn2c1 | 0.38 nM | 310 nM | > 100000 nM | 11 nM |  |  | 
N#C/C=C/c1cc(F)cc(Oc2ccc(F)cc2OCCn2ccc(=O)[nH]c2=O)c1 |  | 16 nM |  | 85 nM | 10.8 µg/mL (≈ 26.3 µM) |  | 
N#Cc1ccc2c(Oc3ccccc3OCCn3ccc(=O)[nH]c3=O)cc(Cl)cc2c1 | 2.2 nM | 13 nM | 24000 nM | 7.5 nM |  |  | 

SMILES | EC50 [1] | EC50 [2, 6] | CC50 [3] | EC50 [4, 6] | solubility thermodynamic at 48 h [5] | EC50 ([2]; mt2) | EC50 ([4]; mt2)
Cc1cc(Oc2ccccc2OCCn2ccc(=O)[nH]c2=O)c2cc(C#N)[nH]c2c1 | 10 nM |  | 1200 nM | 800 nM |  | Not Active | 
N#Cc1ccc2c(Oc3ccc(F)cc3OCCn3ccc(=O)[nH]c3=O)cc(Cl)cc2c1 | 4.5 nM | 5.3 nM | 16000 nM | 46 nM |  |  | 
N#Cc1cc2c(Oc3ccccc3OCCn3ccc(=O)[nH]c3=O)cccc2o1 | 18 nM |  | > 100000 nM | 420 nM |  | Not Active | 
N#Cc1ccc2c(Oc3ccc(Cl)cc3OCCn3ccc(=O)[nH]c3=O)cc(F)cc2c1 | 5 nM | 32 nM | 18000 nM | 150 nM |  |  | 
N#Cc1ccc2c(Oc3ccccc3OCCn3ccc(=O)[nH]c3=O)cccc2c1 | 0.53 nM | 19 nM | > 100000 nM | 15 nM | 4.3 µg/mL (≈ 10.8 µM) |  | 
N#C/C=C/c1cc(Cl)cc(Oc2ccc(Cl)cc2OCCn2ccc(=O)[nH]c2=O)c1 |  | 49 nM |  | 220 nM |  |  | 
N#Cc1ccc2c(Oc3ccc(F)cc3OCCn3ccc(=O)[nH]c3=O)cccc2c1 | 0.49 nM | 10 nM | > 100000 nM | 48 nM |  |  | 
N#Cc1cc2c(Oc3ccc(F)cc3OCCn3ccc(=O)[nH]c3=O)cccn2c1 | 2.7 nM | 600 nM | 100000 nM | 220 nM |  |  | 
N#Cc1ccc2c(Oc3ccc(F)cc3OCCn3ccc(=O)[nH]c3=O)cc(F)cc2c1 | 1.9 nM | 5.6 nM | > 100000 nM | 21 nM |  |  | 
O=c1ccn(CCOc2ccccc2Oc2cccc3ccccc23)c(=O)[nH]1 | 60 nM | 5700 nM | 80000 nM | 5000 nM |  |  | 
N#Cc1cc2c(Oc3ccccc3OCCn3ccc(=O)[nH]c3=O)cccc2[nH]1 | 56 nM | 38000 nM | 72000 nM | 5500 nM |  |  | 
N#Cc1cc2c(Oc3ccc(F)cc3OCCn3ccc(=O)[nH]c3=O)cccc2o1 | 40 nM | 3500 nM | > 100000 nM | 4000 nM |  |  | 
N#Cc1cc2c(Oc3ccc(F)cc3OCCn3ccc(=O)[nH]c3=O)cc(Cl)cn2c1 | 2.5 nM | 160 nM | 15000 nM | 110 nM |  |  | 
O=c1ccn(CCOc2ccccc2Oc2cccc3cc(Cl)ccc23)c(=O)[nH]1 | 14 nM | 1000 nM | > 100000 nM | 710 nM |  |  | 
N#Cc1cc2c(Oc3ccc(Cl)cc3OCCn3ccc(=O)[nH]c3=O)cccc2o1 | 7 nM |  | 7000 nM |  |  | Not Active | Not Active
